≈ marks a conversion by molar mass, not a printed value.
Assays:
Serratia marcescens [1] = test: Antimicrobial activity against beta-lactamase AmpC producing meropenem-resistant Serratia marcescens by agar dilution method; format: functional
Method in brief: (§1)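 MICs by agar dilution following CLSI guidelines, with E. coli ATCC 25922 and P. aeruginosa ATCC 27853 as MIC reference strains. Where added, clavulanic acid served as the ESBL inhibitor and phenyl-arginine-β-naphthylamide as the efflux-pump inhibitor, each incorporated into the susceptibility test.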

Serratia marcescens [2] = test: Antimicrobial activity against Serratia marcescens ATCC 8100 by agar dilution method; format: functional
Method in brief: (§2)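 MICs by agar dilution following CLSI guidelines, with E. coli ATCC 25922 and P. aeruginosa ATCC 27853 as MIC reference strains. Where an inhibitor was added, boronic acid or cloxacillin served as the AmpC inhibitor.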

Escherichia coli [3] = test: Antimicrobial activity against azide-resistant Escherichia coli J53 by agar dilution method
Escherichia coli [4] = test: Antimicrobial activity against azide-resistant Escherichia coli J53 by agar dilution method in presence 4 ug/ml of clavulanic acid; format: functional; method in brief: as §1
Serratia marcescens [5] = test: Antimicrobial activity against Serratia marcescens ATCC 8100 by agar dilution method in presence of 300 ug/ml of boronic acid; format: functional; method in brief: as §2
Serratia marcescens [6] = test: Antimicrobial activity against beta-lactamase ompC intact/ompF deficient Serratia marcescens isolate YMC0566 by agar dilution method; format: functional; method in brief: as §1
Serratia marcescens [7] = test: Antimicrobial activity against beta-lactamase ompC intact/ompF deficient Serratia marcescens isolate YMC0584 by agar dilution method; format: functional; method in brief: as §1
Serratia marcescens [8] = test: Antimicrobial activity against beta-lactamase ompC intact/ompF deficient Serratia marcescens isolate YMC0583 by agar dilution method; format: functional; method in brief: as §1
Serratia marcescens [9] = test: Antimicrobial activity against Serratia marcescens ATCC 8100 by agar dilution method in presence of 20 ug/ml of phenyl-arginine-beta-naphthylamide; format: functional; method in brief: as §1
Serratia marcescens [10] = test: Antimicrobial activity against beta-lactamase AmpC producing meropenem-resistant Serratia marcescens by agar dilution method in presence of 4 ug/ml of clavulanic acid; format: functional; method in brief: as §1
Serratia marcescens [11] = test: Antimicrobial activity against beta-lactamase ompC intact/ompF deficient Serratia marcescens isolate YMC0564 by agar dilution method; format: functional; method in brief: as §1
Serratia marcescens [12] = test: Antimicrobial activity against beta-lactamase ompC intact/ompF deficient Serratia marcescens isolate YMC0573 by agar dilution method; format: functional; method in brief: as §1
Serratia marcescens [13] = test: Antimicrobial activity against beta-lactamase ompC intact/ompF deficient Serratia marcescens isolate YMC0547 by agar dilution method; format: functional; method in brief: as §1
Serratia marcescens [14] = test: Antimicrobial activity against Serratia marcescens ATCC 8100 by agar dilution method in presence of 250 ug/ml of cloxacillin; format: functional; method in brief: as §2
Serratia marcescens [15] = test: Antimicrobial activity against beta-lactamase ompC intact/ompF deficient Serratia marcescens isolate YMC0582 by agar dilution method; format: functional; method in brief: as §1
Serratia marcescens [16] = test: Antimicrobial activity against beta-lactamase ompC/ompF deficient Serratia marcescens ATCC 8100 by agar dilution method; format: functional
Serratia marcescens [17] = test: Antimicrobial activity against beta-lactamase ompC intact/ompF deficient Serratia marcescens isolate YMC0579 by agar dilution method; format: functional; method in brief: as §1
Serratia marcescens [18] = test: Antimicrobial activity against beta-lactamase ompC intact/ompF deficient Serratia marcescens isolate YMC0570 by agar dilution method; format: functional; method in brief: as §1
Serratia marcescens [19] = test: Antimicrobial activity against Serratia marcescens ATCC 8100 by agar dilution method in presence of 4 ug/ml of clavulanic acid; format: functional; method in brief: as §1

Compound: C[C@H]1[C@H](NC(=O)/C(=N\OC(C)(C)C(=O)O)c2csc(N)n2)C(=O)N1S(=O)(=O)O [AZTREONAM]
- MIC (Serratia marcescens [1]): 8 µg/mL (≈ 18.4 µM)
- MIC (Serratia marcescens [2]): 64 µg/mL (≈ 147 µM)

Compound: CO/N=C(\C(=O)N[C@@H]1C(=O)N2C(C(=O)O)=C(COC(C)=O)CS[C@H]12)c1csc(N)n1 [CEFOTAXIME]
- MIC (Escherichia coli [3]): ≤ 0.12 µg/mL
- MIC (Serratia marcescens [1]): 32 µg/mL (≈ 70.3 µM)
- MIC (Serratia marcescens [2]): > 256 µg/mL

Compound: CO[C@@]1(NC(=O)Cc2cccs2)C(=O)N2C(C(=O)O)=C(COC(N)=O)CS[C@@H]21 [CEFOXITIN]
- MIC (Escherichia coli [3]): 4 µg/mL (≈ 9.36 µM)
- MIC (Serratia marcescens [1]): 4 µg/mL (≈ 9.36 µM)
- MIC (Serratia marcescens [2]): > 256 µg/mL

Compound: CC(C)(O/N=C(\C(=O)N[C@@H]1C(=O)N2C(C(=O)[O-])=C(C[n+]3ccccc3)CS[C@H]12)c1csc(N)n1)C(=O)O [CEFTAZIDIME]
- MIC (Escherichia coli [3]): 0.25 µg/mL (≈ 0.457 µM)
- MIC (Serratia marcescens [1]): 2 µg/mL (≈ 3.66 µM)
- MIC (Serratia marcescens [2]): 128 µg/mL (≈ 234 µM)

Compound: O=C(O)c1cn(C2CC2)c2cc(N3CCNCC3)c(F)cc2c1=O [CIPROFLOXACIN]
- MIC (Serratia marcescens [1]): ≤ 0.12 µg/mL
- MIC (Serratia marcescens [2]): 8 µg/mL (≈ 24.1 µM)

Compound: C[C@@H](O)[C@H]1C(=O)N2C(C(=O)O)=C(SCCNC=N)C[C@H]12 [IMIPENEM ANHYDROUS]
- MIC (Escherichia coli [4]): 0.12 µg/mL
- MIC (Serratia marcescens [5]): 0.5 µg/mL
- MIC (Serratia marcescens [6]): 4 µg/mL (≈ 13.4 µM)
- MIC (Serratia marcescens [7]): 8 µg/mL (≈ 26.7 µM)
- MIC (Serratia marcescens [8]): 4 µg/mL (≈ 13.4 µM)
- MIC (Serratia marcescens [9]): 4 µg/mL
- MIC (Serratia marcescens [1]): 0.12 µg/mL (≈ 0.401 µM)
- MIC (Serratia marcescens [10]): 0.06 µg/mL
- MIC (Serratia marcescens [11]): 4 µg/mL (≈ 13.4 µM)
- MIC (Serratia marcescens [2]): 4 µg/mL (≈ 13.4 µM)
- MIC (Serratia marcescens [12]): 4 µg/mL (≈ 13.4 µM)
- MIC (Serratia marcescens [13]): 8 µg/mL (≈ 26.7 µM)
- MIC (Serratia marcescens [14]): 0.094 µg/mL
- MIC (Serratia marcescens [15]): 4 µg/mL (≈ 13.4 µM)
- MIC (Serratia marcescens [16]): 0.02 µg/mL (≈ 0.0668 µM)
- MIC (Serratia marcescens [17]): 4 µg/mL (≈ 13.4 µM)
- MIC (Serratia marcescens [18]): 4 µg/mL (≈ 13.4 µM)
- MIC (Serratia marcescens [19]): 4 µg/mL

Compound: C[C@@H](O)[C@H]1C(=O)N2C(C(=O)O)=C(S[C@@H]3CN[C@H](C(=O)N(C)C)C3)[C@H](C)[C@H]12 [MEROPENEM]
- MIC (Escherichia coli [4]): 0.015 µg/mL
- MIC (Serratia marcescens [5]): 1 µg/mL
- MIC (Serratia marcescens [6]): 16 µg/mL (≈ 41.7 µM)
- MIC (Serratia marcescens [7]): 16 µg/mL (≈ 41.7 µM)
- MIC (Serratia marcescens [8]): 16 µg/mL (≈ 41.7 µM)
- MIC (Escherichia coli [3]): 0.03 µg/mL (≈ 0.0782 µM)
- MIC (Serratia marcescens [9]): 8 µg/mL
- MIC (Serratia marcescens [1]): 0.015 µg/mL (≈ 0.0391 µM)
- MIC (Serratia marcescens [10]): 0.015 µg/mL
- MIC (Serratia marcescens [11]): 16 µg/mL (≈ 41.7 µM)
- MIC (Serratia marcescens [2]): 16 µg/mL (≈ 41.7 µM)
- MIC (Serratia marcescens [12]): 16 µg/mL (≈ 41.7 µM)
- MIC (Serratia marcescens [13]): 32 µg/mL (≈ 83.4 µM)
- MIC (Serratia marcescens [14]): 0.008 µg/mL
- MIC (Serratia marcescens [15]): 16 µg/mL (≈ 41.7 µM)
- MIC (Serratia marcescens [16]): 0.25 µg/mL (≈ 0.652 µM)
- MIC (Serratia marcescens [17]): 16 µg/mL (≈ 41.7 µM)
- MIC (Serratia marcescens [18]): 16 µg/mL (≈ 41.7 µM)
- MIC (Serratia marcescens [19]): 16 µg/mL

Compound: CCN1CCN(C(=O)N[C@@H](C(=O)N[C@@H]2C(=O)N3[C@@H]2SC(C)(C)[C@@H]3C(=O)O)c2ccccc2)C(=O)C1=O [PIPERACILLIN]
- MIC (Escherichia coli [3]): 1 µg/mL (≈ 1.93 µM)
- MIC (Serratia marcescens [1]): > 256 µg/mL
- MIC (Serratia marcescens [2]): > 256 µg/mL

Compound: GENTAMICIN
- MIC (Serratia marcescens [1]): 32 µg/mL
- MIC (Serratia marcescens [2]): > 256 µg/mL
